Key:
Format in all cases: functional
Mus musculus = organism: Mus musculus; test: Analgesic activity in mice by phenyl quinone-induced writhing assay with respect to aspirin.
In short: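 Phenylquinone-induced writhing in mice; potency expressed as ED50 with 95% confidence limits, relative to aspirin as reference; number of mice recorded per test.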

Rattus norvegicus [1] = test: Antiinflammatory activity was determined by inhibition of carrageenan-induced edema in rat paw with respect to phenylbutazone
In short: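 Carrageenan-induced rat paw edema; potency expressed as ED30 relative to phenylbutazone as reference; number of rats recorded.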

Rattus norvegicus [2] = organism: Rattus norvegicus; test: Antiinflammatory activity was determined by inhibition of cotton pellet granuloma in rats with respcet to Indomethacin
Rattus norvegicus [3] = organism: Rattus norvegicus; test: Gastrointestinal erosive activity was determined by 7-day chronic assay in rats; settings: 168 h, read-out: MED
In short: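 Chronic 7-day gastrointestinal erosion assay in rats; read-out is the minimum dose producing erosion (MED).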

Rattus norvegicus [4] = organism: Rattus norvegicus; test: Antiinflammatory activity was determined by inhibition of adjuvant-induced arthritis in rats with respect to naproxen
[5] = Ratio of MED GI erosion to ED30 for carrageenan rat paw was determined
In short: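 Therapeutic ratio calculated as the minimum erosive dose from the 7-day rat gastrointestinal erosion assay divided by the ED30 from the carrageenan rat paw edema assay.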

Rattus norvegicus [6] = organism: Rattus norvegicus; test: Antiinflammatory activity was determined by inhibition of cotton pellet granuloma in rats with respect to Indomethacin
Rattus norvegicus [7] = organism: Rattus norvegicus; test: Antiinflammatory activity was determined to inhibit adjuvant-induced arthritis in rats with respect to naproxen
Rattus norvegicus [8] = organism: Rattus norvegicus; test: Antiinflammatory activity was determined to inhibit cotton pellet granuloma in rats with respcet to Indomethacin

For `CCc1cc2n(c1C(=O)c1ccccc1)CCC2C(=O)O` (stereo not given), which relative potency (Mus musculus) is on record?
Its relative potency is 108.

And the relative potency (Rattus norvegicus [1])?
Its relative potency is 26.

Which results are given for `COc1ccc(C(=O)c2c(C)cc3n2CCC3C(=O)O)cc1` (stereo not given)?
relative potency (Mus musculus): 130; relative potency (Rattus norvegicus [1]): 73

Which relative potency (Rattus norvegicus [2]) does the source give for `O=C(c1ccc(F)cc1)c1c(Cl)cc2n1CCC2C(=O)O` (stereo not given) here?
The relative potency was 1.

What about the relative potency (Mus musculus) of the same compound?
Its relative potency is 151.

What about the minimal effective dose (Rattus norvegicus [3]) of the same compound?
Its minimal effective dose is roughly 0.3 mg/kg.

What about the relative potency (Rattus norvegicus [1]) of the same compound?
The relative potency was 139.

And the relative potency (Rattus norvegicus [4])?
Its relative potency is 13.

What about the Therapeutic index [5] of the same compound?
Its Therapeutic index is 3.

Which results are given for `COCCCc1cc2n(c1C(=O)c1ccc(F)cc1)CCC2C(=O)O` (stereo not given)?
relative potency (Mus musculus): ~1; relative potency (Rattus norvegicus [1]): < 3

With `CSc1ccc(C(=O)c2c(Cl)cc3n2CCC3C(=O)O)cc1` (stereo not given) as the compound, how does the relative potency (Mus musculus) read?
Its relative potency is 100.

What about the relative potency (Rattus norvegicus [1]) of the same compound?
Its relative potency is 68.

For `O=C(c1ccc(Cl)cc1)c1c(Cl)cc2n1CCC2C(=O)O` (stereo not given), which relative potency (Rattus norvegicus [2]) is on record?
Its relative potency is 3.

And the relative potency (Mus musculus)?
The relative potency was 167.

And the minimal effective dose (Rattus norvegicus [3])?
The minimal effective dose was roughly 0.2 mg/kg.

And the relative potency (Rattus norvegicus [1])?
Its relative potency is 88.

And the relative potency (Rattus norvegicus [4])?
The relative potency was 40.

And the Therapeutic index [5]?
Its Therapeutic index is 1.

What does the source list for `O=C(c1ccc(F)cc1)c1c(Br)cc2n1CCC2C(=O)O` (stereo not given)?
relative potency (Mus musculus): 120; relative potency (Rattus norvegicus [1]): 96

What does the source list for `Cc1cc2n(c1C(=O)c1ccccc1)CCC2C(=O)O` (stereo not given)?
relative potency (Rattus norvegicus [6]): 1; relative potency (Mus musculus): 250; minimal effective dose (Rattus norvegicus [3]): 1.7 mg/kg; relative potency (Rattus norvegicus [1]): 43; relative potency (Rattus norvegicus [4]): 1; Therapeutic index [5]: 5

Which results are given for `C1CCC(NC2CCCCC2)CC1.Cc1cc2n(c1C(=O)c1ccccc1)CCC2(C)C(=O)O` (stereo not given)?
relative potency (Mus musculus): 40; relative potency (Rattus norvegicus [1]): < 7

Which results are given for `COc1ccc2c(c1)c(CC(=O)O)c(C)n2C(=O)c1ccc(Cl)cc1` [INDOMETHACIN]?
relative potency (Rattus norvegicus [7]): 7; relative potency (Mus musculus): 60; relative potency (Rattus norvegicus [8]): 1; relative potency (Rattus norvegicus [1]): 16

Which relative potency (Rattus norvegicus [2]) does the source give for `Cc1cc2n(c1C(=O)c1ccc(Cl)cc1)CCC2C(=O)O` (stereo not given) here?
Its relative potency is 2.

What about the relative potency (Mus musculus) of the same compound?
The relative potency was 167.

And the minimal effective dose (Rattus norvegicus [3])?
Its minimal effective dose is 0.6 mg/kg.

What about the relative potency (Rattus norvegicus [1]) of the same compound?
Its relative potency is 122.

And the relative potency (Rattus norvegicus [4])?
Its relative potency is 3.5.

What about the Therapeutic index [5] of the same compound?
The Therapeutic index was 5.

For `COc1ccc(C(=O)c2c(Cl)cc3n2CCC3C(=O)O)cc1` (stereo not given), which relative potency (Rattus norvegicus [2]) is on record?
The relative potency was 0.7.

What about the relative potency (Mus musculus) of the same compound?
Its relative potency is 201.

What about the minimal effective dose (Rattus norvegicus [3]) of the same compound?
The minimal effective dose was roughly 1.3 mg/kg.

What about the relative potency (Rattus norvegicus [1]) of the same compound?
Its relative potency is 55.

What about the relative potency (Rattus norvegicus [4]) of the same compound?
The relative potency was 4.

And the Therapeutic index [5]?
The Therapeutic index was 5.

Which relative potency (Mus musculus) does the source give for `COCCCc1cc2n(c1C(=O)c1ccc(Cl)cc1)CCC2C(=O)O` (stereo not given) here?
Its relative potency is no less than 1.5.

What about the relative potency (Rattus norvegicus [1]) of the same compound?
The relative potency was 1.2.

For `COCCc1cc2n(c1C(=O)c1ccc(F)cc1)CCC2C(=O)O` (stereo not given), which relative potency (Mus musculus) is on record?
The relative potency was 1.1.

And the ED30 (Rattus norvegicus [1])?
The ED30 was no more than 0.3 mg/kg.

Which results are given for `O=C(c1ccccc1)c1c(Br)cc2n1CCC2C(=O)O` (stereo not given)?
relative potency (Mus musculus): 314; relative potency (Rattus norvegicus [1]): 7.4

Which relative potency (Mus musculus) does the source give for `Cc1cc(CC(=O)O)n(C)c1C(=O)c1ccc(Cl)cc1` [ZOMEPIRAC] here?
The relative potency was 36.

What about the relative potency (Rattus norvegicus [1]) of the same compound?
Its relative potency is 26.

And the Therapeutic index [5]?
Its Therapeutic index is 17.

Which results are given for `COCCc1cc2n(c1C(=O)c1ccccc1)CCC2C(=O)O` (stereo not given)?
relative potency (Mus musculus): 7.6; ED30 (Rattus norvegicus [1]): ≤ 0.3 mg/kg

What does the source list for `Cc1cc2n(c1C(=O)c1ccc(F)cc1)CCC2C(=O)O` (stereo not given)?
relative potency (Rattus norvegicus [2]): 1; relative potency (Mus musculus): 302; minimal effective dose (Rattus norvegicus [3]): 1.2 mg/kg; relative potency (Rattus norvegicus [1]): 103; relative potency (Rattus norvegicus [4]): 3; Therapeutic index [5]: 12

With `O=C(c1ccccc1)c1c(Cl)cc2n1CCC2C(=O)O` (stereo not given) as the compound, how does the relative potency (Rattus norvegicus [2]) read?
The relative potency was 0.6.

What about the relative potency (Mus musculus) of the same compound?
The relative potency was 246.

What about the minimal effective dose (Rattus norvegicus [3]) of the same compound?
The minimal effective dose was roughly 1.7 mg/kg.

And the relative potency (Rattus norvegicus [1])?
The relative potency was 10.

What about the relative potency (Rattus norvegicus [4]) of the same compound?
Its relative potency is less than 8.

What about the Therapeutic index [5] of the same compound?
The Therapeutic index was 1.

With `Cc1ccc(C(=O)c2c(Cl)cc3n2CCC3C(=O)O)cc1` (stereo not given) as the compound, how does the relative potency (Rattus norvegicus [2]) read?
The relative potency was 0.2.

And the relative potency (Mus musculus)?
Its relative potency is 158.

And the minimal effective dose (Rattus norvegicus [3])?
The minimal effective dose was 5 mg/kg.

What about the relative potency (Rattus norvegicus [1]) of the same compound?
Its relative potency is 32.

What about the relative potency (Rattus norvegicus [4]) of the same compound?
Its relative potency is 11.

And the Therapeutic index [5]?
Its Therapeutic index is 11.

Which relative potency (Rattus norvegicus [2]) does the source give for `Cc1ccc(C(=O)c2c(C)cc3n2CCC3C(=O)O)cc1` (stereo not given) here?
Its relative potency is 0.7.

And the relative potency (Mus musculus)?
The relative potency was 250.

What about the minimal effective dose (Rattus norvegicus [3]) of the same compound?
The minimal effective dose was 2.5 mg/kg.

What about the relative potency (Rattus norvegicus [1]) of the same compound?
The relative potency was 43.

And the relative potency (Rattus norvegicus [4])?
Its relative potency is 3.

What about the Therapeutic index [5] of the same compound?
The Therapeutic index was 7.

Which relative potency (Mus musculus) does the source give for `COCCc1cc2n(c1C(=O)c1ccc(Cl)cc1)CCC2C(=O)O` (stereo not given) here?
Its relative potency is 5.

And the ED30 (Rattus norvegicus [1])?
The ED30 was less than 0.3 mg/kg.

With `CCc1cc2n(c1C(=O)c1ccc(F)cc1)CCC2C(=O)O` (stereo not given) as the compound, how does the relative potency (Mus musculus) read?
Its relative potency is 121.

What about the relative potency (Rattus norvegicus [1]) of the same compound?
The relative potency was 46.

Which relative potency (Rattus norvegicus [7]) does the source give for `COc1ccc2cc([C@H](C)C(=O)O)ccc2c1` [NAPROXEN] here?
Its relative potency is 1.

And the relative potency (Mus musculus)?
Its relative potency is 7.

What about the minimal effective dose (Rattus norvegicus [3]) of the same compound?
Its minimal effective dose is 30 mg/kg.

And the relative potency (Rattus norvegicus [8])?
The relative potency was 0.2.

What about the relative potency (Rattus norvegicus [1]) of the same compound?
The relative potency was 11.

And the Therapeutic index [5]?
The Therapeutic index was 22.

What does the source list for `CS(=O)(=O)c1ccc(C(=O)c2c(Cl)cc3n2CCC3C(=O)O)cc1` (stereo not given)?
relative potency (Mus musculus): ≤ 0.8; relative potency (Rattus norvegicus [1]): < 1

For `COCCCc1cc2n(c1C(=O)c1ccccc1)CCC2C(=O)O` (stereo not given), which relative potency (Mus musculus) is on record?
The relative potency was no more than 3.

What about the relative potency (Rattus norvegicus [1]) of the same compound?
Its relative potency is less than 10.

From ChEMBL document CHEMBL1123902, “Synthesis and antiinflammatory and analgesic activity of 5-aroyl-1,2-dihydro-3H-pyrrolo[1,2-a]pyrrole-1-carboxylic acids. The 6-substituted compounds” (1987)
